Assay results gathered from unrelated publications.
Oprm1: Mu-type opioid receptor (Oprm1, Rattus norvegicus, UniProt P33535)

| Structure (SMILES) | target | assay | setting | endpoint | result |
| --- | --- | --- | --- | --- | --- |
| O=C(c1cc(O)c(O)c([N+](=O)[O-])c1)c1ccccc1F | Transthyretin (TTR, Homo sapiens, UniProt P02766) | binding, SPR | – | koff | 0.132 s⁻¹ |
| OC[C@H]1CNCCN1C[C@@H]1CCCN1C[C@H](CC1CCCCC1)N1CCN(CCC23CC4CC(CC(C4)C2)C3)[C@H](Cc2ccc(O)cc2)C1 | Oprm1 | ligand displacement, radioligand | 0.5 µM, 1 h, pH 7.5, cell membranes | remaining binding | 108% |
| Cn1cc(-c2cccc(N3CCc4c(sc5c4CC(C)(C)C5)C3=O)c2CO)cc(Nc2ccncn2)c1=O | Mast/stem cell growth factor receptor Kit (KIT, Homo sapiens, UniProt P10721, T670I) | enzyme activity, inhibitor | 1 µM | inhibition | 0% |
| CC(C)(C)c1nc2c(s1)c1nc(N)ncc1c1ccc(NS(=O)(=O)c3c(F)cccc3F)c(F)c12 | Tau-tubulin kinase 1 (TTBK1, Homo sapiens, UniProt Q5TCY1) | enzyme activity, inhibitor, radiometric | 1 µM | remaining activity | 79% |
| Cn1cc(-c2cc(F)cc(N3CCn4c(cc5c4CCCC5)C3=O)c2CO)cc(Nc2ccc(N3CCN(C4COC4)CC3)cn2)c1=O | Phosphatidylinositol 4,5-bisphosphate 3-kinase catalytic subunit delta isoform (PIK3CD, Homo sapiens, UniProt O00329) | enzyme activity, inhibitor | 0.1 µM | inhibition | -1% |
| Cc1nn(C)cc1-c1nc2c(N3CCN(Cc4ccc(Cl)cc4)CC3)c(Cl)cnc2[nH]1 | Mast/stem cell growth factor receptor Kit (KIT, Homo sapiens, UniProt P10721, D816H) | binding, competition with immobilised ligand | 1 µM | remaining binding | 71% |
| COc1ncccc1-c1cnn2ccc(N3CCN(C(=O)OC(C)C)CC3)nc12 | Casein kinase II subunit alpha (CSNK2A1, Homo sapiens, UniProt P68400) | binding, competition with immobilised ligand | 1 µM | remaining binding | 79% |
| OC[C@H]1CNCCN1C[C@@H]1CCCN1C[C@H](CC1CCCCC1)N1CCN(CCc2ccc(Cl)c(Cl)c2)[C@H](Cc2ccc(O)cc2)C1 | Oprm1 | ligand displacement, radioligand | 0.5 µM, 1 h, pH 7.5, cell membranes | remaining binding | 105% |
| COc1cc(Cl)c(C(=O)N[C@@H](CN[C@H]2CC[C@@H](N)CC2)Cc2ccc(C#N)cc2)cc1-c1ccc(CN[C@H](C)c2ccc(C)cc2)o1 | Serine/threonine-protein kinase Nek11 (NEK11, Homo sapiens, UniProt Q8NG66) | enzyme activity, inhibitor | 1 µM | remaining activity | 107% |
| Oc1ccc(C[C@@H]2CN([C@H](Cc3ccc4ccccc4c3)CN3CCC[C@H]3CN3CCNC[C@@H]3Cc3ccc4ccccc4c3)CCN2CCC23CC4CC(CC(C4)C2)C3)cc1 | Oprm1 | ligand displacement, radioligand | 0.5 µM, 1 h, pH 7.5, cell membranes | remaining binding | 112% |
| C#Cc1n[nH]c2c(-c3cn(C(C)c4ccccn4)c(=O)[nH]c3=O)cc(F)cc12 (stereo not shown) | Vascular endothelial growth factor receptor 1 (FLT1, Homo sapiens, UniProt P17948) | enzyme activity, inhibitor | 1 µM | inhibition | -3.1% |
| CC[C@@H](C)[C@@H]1CN([C@@H](CC2CCCCC2)CN2CCC[C@H]2CN2CCNC[C@@H]2CO)CCN1CCC12CC3CC(CC(C3)C1)C2 | Oprm1 | ligand displacement, radioligand | 0.5 µM, 1 h, pH 7.5, cell membranes | remaining binding | 101% |
| Nc1ncc(-c2nc(N3CCOCC3)nc(N3CCOCC3)n2)c(C(F)F)n1 | Mast/stem cell growth factor receptor Kit (KIT, Homo sapiens, UniProt P10721, A829P) | binding, competition with immobilised ligand | 10 µM | remaining binding | 80% |
